According to ChEMBL document CHEMBL3734666, “Lipophilic vancomycin aglycon dimer with high activity against vancomycin-resistant bacteria” (2015):
In brackets after ≈: the same amount, converted by molar mass. Activity calls are given as the source filed them. The rule behind the calls is not given here.

Legend:
[1] = test system: Enterococcus faecium; test: Antibacterial activity against vancomycin-resistant Enterococcus faecium ATCC 51559 after 24 hrs by broth micro dilution assay; format: functional; conditions: ATCC 51559, 24 h
Summary of the method: (§1)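 MIC read against vancomycin-sensitive staphylococci (MSSA, MRSA) and enterococci (VSE), plus vancomycin-resistant staphylococci (VISA) and enterococci (VRE).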

[2] = test system: Staphylococcus aureus; test: Antibacterial activity against vancomycin-intermediate-resistant Staphylococcus aureus […] after 24 hrs by broth micro dilution assay; format: functional; summary of the method: as §1
[3] = test system: Enterococcus faecium; test: Antibacterial activity against vancomycin-sensitive Enterococcus faecium after 24 hrs by broth micro dilution assay; format: functional
[4] = test system: Staphylococcus aureus; test: Antibacterial activity against methicillin-sensitive Staphylococcus aureus after 24 hrs by broth micro dilution assay; format: functional; summary of the method: as §1
[5] = test system: Staphylococcus aureus; test: Antibacterial activity against methicillin-resistant Staphylococcus aureus ATCC 33591 after 24 hrs by broth micro dilution assay; format: functional; conditions: ATCC 33591, 24 h; summary of the method: as §1
[6] = test system: Staphylococcus aureus; test: Antibacterial activity against methicillin-resistant Staphylococcus aureus ATCC 33591 infected in human whole blood assessed as bacterial burden at 2 uM after 3 hrs (reference value: 7.0 log10 CFU/ml); format: functional
[7] = test system: Staphylococcus aureus; test: Bactericidal activity against methicillin-resistant Staphylococcus aureus ATCC 33591 assessed as reduction in bacterial burden at 4 uM measured within 3 hrs by time-kill assay; format: functional
Summary of the method: (§2)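 Time-kill assay on MRSA starting near 8log₁₀ CFU/mL, with compound at 2 and 4 µM. Viable counts were taken over 24 h, including a 3 h point, with a detection limit of <50 CFU/mL.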

[8] = Binding affinity to N,N'-diacetyl-Lys-D-Ala-D-Lac (unknown origin) by UV-difference spectroscopy
Summary of the method: (§3)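 Binding constants (Ka) measured by UV-difference spectroscopy with the model ligands N,N′-diacetyl-Lys-D-Ala-D-Ala (sensitive) and N,N′-diacetyl-Lys-D-Ala-D-Lac (resistant).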

[9] = test system: Enterococcus faecium; test: Inhibition of peptidoglycan biosynthesis in vancomycin-resistant Enterococcus faecium ATCC 51559 assessed as accumulation of UDP-MurNAc-pp at 5 uM after 60 mins by mass spectrometric analysis; format: functional, organism-based
[10] = test system: Staphylococcus aureus; test: Bactericidal activity against methicillin-resistant Staphylococcus aureus ATCC 33591 assessed as reduction in bacterial burden at 4 uM measured within 24 hrs by time-kill assay; format: functional, organism-based; summary of the method: as §2
[11] = Binding affinity to N,N'-diacetyl-Lys-D-Ala-D-Ala (unknown origin) by UV-difference spectroscopy; summary of the method: as §3
[12] = test system: Staphylococcus aureus; test: Antibacterial activity against methicillin-resistant Staphylococcus aureus ATCC 33591 infected in human whole blood assessed as bacterial burden at 4 uM after 3 hrs (reference value: 7.0 log10 CFU/ml); format: functional
[13] = test system: Staphylococcus aureus; test: Bacteriostatic activity against methicillin-resistant Staphylococcus aureus ATCC 33591 at 2 to 4 uM measured after 6 hrs; format: functional, organism-based
[14] = test system: Staphylococcus aureus; test: Bacteriostatic activity against methicillin-resistant Staphylococcus aureus ATCC 33591 at 2 to 4 uM measured within 6 hrs; format: functional, organism-based

For CN[C@H](CC(C)C)C(=O)N[C@H]1C(=O)N[C@@H](CC(N)=O)C(=O)N[C@H]2C(=O)N[C@H]3C(=O)N[C@H](C(=O)N[C@H](C(=O)O)c4cc(O)cc(O)c4-c4cc3ccc4O)[C@H](O)c3ccc(c(Cl)c3)Oc3cc2cc(c3O)Oc2ccc(cc2Cl)[C@H]1O [VANCOMYCIN AGLYCON], the MIC [1] was > 100 µM, the MIC [2] was 4 µM (≈ 4.58 µg/mL) and the MIC [3] was 1.8 µM (≈ 2.06 µg/mL). For the same compound, the MIC [4] was 1 µM (≈ 1.14 µg/mL) and the MIC [5] was 1 µM (≈ 1.14 µg/mL).

In the case of CCCCCCCCN(CCCNC(=O)[C@H]1NC(=O)[C@H]2NC(=O)[C@H](NC(=O)[C@@H]3NC(=O)[C@H](CC(N)=O)NC(=O)[C@H](NC(=O)[C@@H](CC(C)C)NC)[C@H](O)c4ccc(c(Cl)c4)Oc4cc3cc(c4O)Oc3ccc(cc3Cl)[C@H]2O)c2ccc(O)c(c2)-c2c(O)cc(O)cc21)CCCNC(=O)C(F)(F)F, the MIC [1] is reported as 6.5 µM (≈ 9.52 µg/mL), the MIC [2] is reported as 0.8 µM (≈ 1.17 µg/mL) and the MIC [3] is reported as 0.4 µM (≈ 0.586 µg/mL). It also gave an MIC [4] of 0.8 µM (≈ 1.17 µg/mL) and an MIC [5] of 1 µM (≈ 1.47 µg/mL).

With CN[C@H](CC(C)C)C(=O)N[C@H]1C(=O)N[C@@H](CC(N)=O)C(=O)N[C@H]2C(=O)N[C@H]3C(=O)N[C@H](C(=O)N[C@H](C(=O)NCCC[N+](C)(C)CCCCCCCC[N+](C)(C)CCCNC(=O)C(F)(F)F)c4cc(O)cc(O)c4-c4cc3ccc4O)[C@H](O)c3ccc(c(Cl)c3)Oc3cc2cc(c3O)Oc2ccc(cc2Cl)[C@H]1O the MIC [1] was > 100 µM, the MIC [2] was 0.5 µM and the MIC [3] was 0.2 µM. For the same compound, the MIC [4] was 1 µM and the MIC [5] was 1 µM.

Work on CN[C@H](CC(C)C)C(=O)N[C@@H]1C(=O)N[C@H](CC(N)=O)C(=O)N[C@@H]2C(=O)N[C@@H]3C(=O)N[C@@H](C(=O)N[C@H](C(=O)NCCC[N+](C)(C)CCCCCCCC[N+](C)(C)CCCNC(=O)[C@H]4NC(=O)[C@@H]5NC(=O)[C@@H](NC(=O)[C@H]6NC(=O)[C@@H](CC(N)=O)NC(=O)[C@@H](NC(=O)[C@@H](CC(C)C)NC)[C@@H](O)c7ccc(c(Cl)c7)Oc7cc6cc(c7O)Oc6ccc(cc6Cl)[C@@H]5O)c5ccc(O)c(c5)-c5c(O)cc(O)cc54)c4cc(O)cc(O)c4-c4cc3ccc4O)[C@@H](O)c3ccc(c(Cl)c3)Oc3cc2cc(c3O)Oc2ccc(cc2Cl)[C@@H]1O yielded an MIC [1] of 48 µM, an MIC [2] of 0.1 µM and an MIC [3] of 0.05 µM. For the same compound, the MIC [4] was 0.2 µM and the MIC [5] was 0.3 µM.

Work on CN[C@H](CC(C)C)C(=O)N[C@H]1C(=O)N[C@@H](CC(N)=O)C(=O)N[C@H]2C(=O)N[C@H]3C(=O)N[C@H](C(=O)N[C@H](C(=O)NCCCCCCCCNC(=O)C(F)(F)F)c4cc(O)cc(O)c4-c4cc3ccc4O)[C@H](O)c3ccc(c(Cl)c3)Oc3cc2cc(c3O)Oc2ccc(cc2Cl)[C@H]1O yielded an MIC [1] of 30.5 µM (≈ 41.7 µg/mL), an MIC [2] of 0.6 µM (≈ 0.82 µg/mL) and an MIC [3] of 0.6 µM (≈ 0.82 µg/mL). It also gave an MIC [4] of 1 µM (≈ 1.37 µg/mL) and an MIC [5] of 2 µM (≈ 2.73 µg/mL).

With CCCCCCCCN(CCCNC(=O)[C@H]1NC(=O)[C@@H]2NC(=O)[C@@H](NC(=O)[C@H]3NC(=O)[C@@H](CC(N)=O)NC(=O)[C@@H](NC(=O)[C@@H](CC(C)C)NC)[C@@H](O)c4ccc(c(Cl)c4)Oc4cc3cc(c4O)Oc3ccc(cc3Cl)[C@@H]2O)c2ccc(O)c(c2)-c2c(O)cc(O)cc21)CCCNC(=O)[C@@H]1NC(=O)[C@H]2NC(=O)[C@H](NC(=O)[C@@H]3NC(=O)[C@H](CC(N)=O)NC(=O)[C@H](NC(=O)[C@@H](CC(C)C)NC)[C@H](O)c4ccc(c(Cl)c4)Oc4cc3cc(c4O)Oc3ccc(cc3Cl)[C@H]2O)c2ccc(O)c(c2)-c2c(O)cc(O)cc21 the Activity [6] was 4.5 log10CFU/ml, the MIC [1] was 2.5 µM (≈ 6.24 µg/mL) and the MIC [2] was 0.6 µM (≈ 1.5 µg/mL). It also gave an MIC [3] of 0.5 µM (≈ 1.25 µg/mL), an Activity [7] of 3 log10CFU/ml and an MIC [4] of 0.6 µM (≈ 1.5 µg/mL). The Ka [8] was 5.7 ×10³ /M, the inhibition [9] was “Active” and the MIC [5] was 0.6 µM (≈ 1.5 µg/mL). For the same compound, the Activity [10] was “Active” and the Ka [11] was 1 ×10⁵ /M.

CN[C@H](CC(C)C)C(=O)N[C@@H]1C(=O)N[C@H](CC(N)=O)C(=O)N[C@@H]2C(=O)N[C@@H]3C(=O)N[C@@H](C(=O)N[C@H](C(=O)NCCCCCCCCNC(=O)[C@H]4NC(=O)[C@@H]5NC(=O)[C@@H](NC(=O)[C@H]6NC(=O)[C@@H](CC(N)=O)NC(=O)[C@@H](NC(=O)[C@@H](CC(C)C)NC)[C@@H](O)c7ccc(c(Cl)c7)Oc7cc6cc(c7O)Oc6ccc(cc6Cl)[C@@H]5O)c5ccc(O)c(c5)-c5c(O)cc(O)cc54)c4cc(O)cc(O)c4-c4cc3ccc4O)[C@@H](O)c3ccc(c(Cl)c3)Oc3cc2cc(c3O)Oc2ccc(cc2Cl)[C@@H]1O showed an MIC [1] of 25.8 µM (≈ 61.8 µg/mL), an MIC [2] of 0.2 µM (≈ 0.479 µg/mL) and an MIC [3] of 0.6 µM (≈ 1.44 µg/mL). For the same compound, the MIC [4] was 0.8 µM (≈ 1.92 µg/mL) and the MIC [5] was 0.6 µM (≈ 1.44 µg/mL).

CN[C@@H](CC(C)C)C(=O)N[C@H]1C(=O)N[C@@H](CC(N)=O)C(=O)N[C@H]2C(=O)N[C@H]3C(=O)N[C@H](C(=O)N[C@@H](C(=O)O)c4cc(O)cc(O)c4-c4cc3ccc4O)[C@H](O)c3ccc(c(Cl)c3)Oc3cc2cc(c3O[C@H]2O[C@@H](CO)[C@H](O)[C@@H](O)[C@@H]2O[C@@H]2C[C@@](C)(N)[C@@H](O)[C@@H](C)O2)Oc2ccc(cc2Cl)[C@H]1O showed an MIC [1] of 750 µM (≈ 1090 µg/mL), an MIC [2] of 13 µM (≈ 18.8 µg/mL) and an MIC [3] of 0.6 µM (≈ 0.87 µg/mL). The Activity [12] was 1 log10CFU/ml, the MIC [4] was 0.6 µM (≈ 0.87 µg/mL) and the Activity [13] was “inactive”. For the same compound, the Ka [8] was 5 ×10² /M, the MIC [5] was 0.7 µM (≈ 1.01 µg/mL) and the Activity [14] was “Active”. The Ka [11] was 1 ×10⁵ /M.
